# Measured values as given in ChEMBL document CHEMBL1671778, “Synthesis and serotonin transporter activity of 1,3-bis(aryl)-2-nitro-1-propenes as a new class of anticancer agents” (Bioorg Med Chem, 2011).
# The source made the active and inactive calls. The calls are words filed in the database; no cut-off is given here.
# Tested on: HEK293
# Test: Cytotoxicity against human HEK293 cells expressing human SERT assessed as decrease in cell viability after 48 hrs neutral red dye assay
# Type: functional, cell-based
# Details: HEK293, 48 h
# Outline: (§1)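 5x10^4 cells/well grown to sub-confluence (24-36 h), then exposed to compound 48 h. Neutral red dye 3+1 h, solubilised in 50% ethanol/1% acetic acid, absorbance 540 nm (690 nm background). Viability as percent of vehicle-treated cells; pEC50 by non-linear sigmoidal regression over 4 concentrations, triplicate on two independent days. Controls 30 mM sodium azide, 2% Triton-X. HEK293-hSERT cells kept in Geneticin, used up to 30 passages.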
row,SMILES,EC50 [µM]
1,O=CNC(Cc1ccc2c(c1)OCO2)Cc1ccc2c(c1)OCO2,1580
2,CSc1ccc(CC(C)N)cc1 (centres undefined) [4-METHYLTHIOAMPHETAMINE],25.1

# Tested on: MUTU-I
# Test: Induction of apoptosis in human chemosensitive MUTU-I cells assessed as caspase 3/7 activation at 10 uM after 4 hrs
# Type: functional, cell-based
# Details: not given
row,SMILES,Activity
1,O=[N+]([O-])/C(=C\c1ccc(Cl)cc1)Cc1ccc(Cl)cc1,Active
2,COc1ccc(/C=C(/Cc2ccc(OC)cc2)[N+](=O)[O-])cc1,Active
3,CSc1ccc(/C=C(/Cc2ccc(SC)cc2)[N+](=O)[O-])cc1,Active

# Biological target: T1, Sodium-dependent serotonin transporter (Homo sapiens, UniProt P31645)
# Details: HEK293, at 1 µM
# Target sequence in this assay (P31645 whole entry, looked up): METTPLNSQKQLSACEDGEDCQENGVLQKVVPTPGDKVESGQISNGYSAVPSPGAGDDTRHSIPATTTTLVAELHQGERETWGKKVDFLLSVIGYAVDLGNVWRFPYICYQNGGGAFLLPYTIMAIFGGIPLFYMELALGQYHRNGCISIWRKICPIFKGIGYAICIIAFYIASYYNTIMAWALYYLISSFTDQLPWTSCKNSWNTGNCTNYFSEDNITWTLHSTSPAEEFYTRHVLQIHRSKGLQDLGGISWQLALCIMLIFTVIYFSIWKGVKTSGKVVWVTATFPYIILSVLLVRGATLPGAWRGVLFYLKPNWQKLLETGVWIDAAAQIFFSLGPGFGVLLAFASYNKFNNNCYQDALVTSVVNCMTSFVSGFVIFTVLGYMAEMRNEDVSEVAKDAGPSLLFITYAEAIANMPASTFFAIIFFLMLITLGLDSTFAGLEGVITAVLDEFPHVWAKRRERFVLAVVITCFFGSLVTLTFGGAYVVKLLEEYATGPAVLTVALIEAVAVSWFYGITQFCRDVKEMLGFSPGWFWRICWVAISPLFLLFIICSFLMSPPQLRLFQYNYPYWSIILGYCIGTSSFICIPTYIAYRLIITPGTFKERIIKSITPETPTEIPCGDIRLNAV
row,SMILES,inhibition [%]
1,O=[N+]([O-])/C(=C\c1ccc(Cl)cc1)Cc1ccc(Cl)cc1,0
2,COc1ccc(/C=C(/Cc2ccc(OC)cc2)[N+](=O)[O-])cc1,25
3,O=CNC(Cc1ccc2c(c1)OCO2)Cc1ccc2c(c1)OCO2,18
4,CSc1ccc(/C=C(/Cc2ccc(SC)cc2)[N+](=O)[O-])cc1,25

# Biological target: T2, Tyrosine-protein phosphatase non-receptor type 1 (Homo sapiens) (UniProt P18031)
# T2 sequence (whole entry): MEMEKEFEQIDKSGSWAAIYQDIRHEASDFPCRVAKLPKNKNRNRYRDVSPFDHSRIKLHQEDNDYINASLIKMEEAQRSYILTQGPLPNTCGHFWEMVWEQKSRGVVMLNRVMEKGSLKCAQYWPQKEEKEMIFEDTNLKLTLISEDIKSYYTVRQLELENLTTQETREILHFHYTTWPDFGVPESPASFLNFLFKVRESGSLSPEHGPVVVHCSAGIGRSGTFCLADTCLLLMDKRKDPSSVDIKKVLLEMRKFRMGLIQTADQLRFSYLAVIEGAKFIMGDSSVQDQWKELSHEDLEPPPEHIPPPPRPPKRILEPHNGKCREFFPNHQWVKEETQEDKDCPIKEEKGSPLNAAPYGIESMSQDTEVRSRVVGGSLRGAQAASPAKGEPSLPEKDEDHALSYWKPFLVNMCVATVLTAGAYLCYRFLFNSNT
# Test: Inhibition of human recombinant PTP1B in chemosensitive MUTU-I cells after 30 mins
# Type: cell-based
# Details: not given
# Outline: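 Recombinant PTP1B expressed in E. coli, incubated with compound and a phosphopeptide substrate for 30 min at 30 °C. Released phosphate detected by malachite green at 620 nm and quantified against a phosphate standard curve. Suramin as positive control.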
row,SMILES,inhibition
1,O=[N+]([O-])/C(=C\c1ccc(Cl)cc1)Cc1ccc(Cl)cc1,inactive
2,COc1ccc(/C=C(/Cc2ccc(OC)cc2)[N+](=O)[O-])cc1,inactive
3,CSc1ccc(/C=C(/Cc2ccc(SC)cc2)[N+](=O)[O-])cc1,inactive

# Biological target: T1, Sodium-dependent serotonin transporter
# Details: HEK293, at 100 µM
# Target sequence in this assay (P31645 whole entry, looked up): as the sequence (P31645 whole entry, looked up) above
row,SMILES,inhibition [%]
1,O=[N+]([O-])/C(=C\c1ccc(Cl)cc1)Cc1ccc(Cl)cc1,23
2,COc1ccc(/C=C(/Cc2ccc(OC)cc2)[N+](=O)[O-])cc1,10
3,O=CNC(Cc1ccc2c(c1)OCO2)Cc1ccc2c(c1)OCO2,55
4,CSc1ccc(/C=C(/Cc2ccc(SC)cc2)[N+](=O)[O-])cc1,18

# Tested on: SH-SY5Y
# Test: Cytotoxicity against human SH-SY5Y cells expressing human SERT assessed as decrease in cell viability after 48 hrs neutral red dye assay
# Type: functional, cell-based
# Details: not given
row,SMILES,EC50 [µM]
1,O=CNC(Cc1ccc2c(c1)OCO2)Cc1ccc2c(c1)OCO2,> 10000
2,CSc1ccc(CC(C)N)cc1 (centres undefined) [4-METHYLTHIOAMPHETAMINE],631

# Biological target: Tubulin (Homo sapiens) (UniProt P68371+Q9H4B7+P0DPH7+P68366+Q13509+Q71U36+P04350+Q3ZCM7+P07437+P68363+Q9BQE3+Q6PEY2+Q13885+Q9BVA1+Q9BUF5)
# Test: Inhibition of tubulin polymerisation in human chemosensitive MUTU-I cells after 30 mins
# Type: cell-based
# Details: not given
row,SMILES,inhibition
1,O=[N+]([O-])/C(=C\c1ccc(Cl)cc1)Cc1ccc(Cl)cc1,inactive
2,COc1ccc(/C=C(/Cc2ccc(OC)cc2)[N+](=O)[O-])cc1,inactive
3,CSc1ccc(/C=C(/Cc2ccc(SC)cc2)[N+](=O)[O-])cc1,inactive

# Tested on: SH-SY5Y
# Test: Antiproliferative activity against human SH-SY5Y cells after 24 hrs Alamar blue assay
# Type: functional, cell-based
# Details: not given
# Outline: (§2)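 Alamar Blue viability: 1-5x10^4 cells/well treated 24 h, then Alamar Blue (pre-warmed) 4-6 h at 37 °C in the dark. Fluorescence read at 590 nm (excitation 544 nm), background of medium plus dye subtracted, untreated cells = 100% viability. Miconazole 10 µM as cell-death control. Range 1 µM-1 mM, triplicate on two independent days. pEC50 from non-linear sigmoidal regression.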
row,SMILES,EC50 [µM]
1,O=[N+]([O-])/C(=C\c1ccc(Cl)cc1)Cc1ccc(Cl)cc1,2.51
2,COc1ccc(/C=C(/Cc2ccc(OC)cc2)[N+](=O)[O-])cc1,12.6
3,O=CNC(Cc1ccc2c(c1)OCO2)Cc1ccc2c(c1)OCO2,224
4,CSc1ccc(/C=C(/Cc2ccc(SC)cc2)[N+](=O)[O-])cc1,20

# Tested on: MUTU-I
# Test: Induction of apoptosis in human chemosensitive MUTU-I cells assessed as chromatin condensation and membrane bledding at 10 uM after 4 hrs
# Type: functional, cell-based
# Details: not given
# Outline: (§3)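 Cells at 3x10^5 cells/mL exposed for 4 h or 8 h. 150 µl aliquots were cytocentrifuged onto slides (500 ×g, 2 min), air-dried, methanol-fixed, and stained with eosin Y and methylene blue. Morphology was examined by light microscopy at 60x.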
row,SMILES,Activity
1,O=[N+]([O-])/C(=C\c1ccc(Cl)cc1)Cc1ccc(Cl)cc1,Active
2,COc1ccc(/C=C(/Cc2ccc(OC)cc2)[N+](=O)[O-])cc1,Active
3,CSc1ccc(/C=C(/Cc2ccc(SC)cc2)[N+](=O)[O-])cc1,Active

# Tested on: not listed separately
# Test: Induction of apoptosis in human chemosensitive MUTU-I cells assessed as accumulation at pre-G1 phase at 10 uM by propidium iodide FACS analysis
# Type: functional
# Details: not given
# Outline: (§4)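 750,000 MUTU-I cells per sample treated for the stated time, then harvested (300 ×g, 5 min), washed in ice-cold PBS and fixed overnight at 4 °C in 70% ethanol. Stained with RNase A and propidium iodide, 30 min at 37 °C in the dark. Flow cytometry counted 10,000 gated cells for cell-cycle phases. Taxol 10 µM as positive control.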
row,SMILES,Activity [%]
1,O=[N+]([O-])/C(=C\c1ccc(Cl)cc1)Cc1ccc(Cl)cc1,41
2,COc1ccc(/C=C(/Cc2ccc(OC)cc2)[N+](=O)[O-])cc1,32
3,CSc1ccc(/C=C(/Cc2ccc(SC)cc2)[N+](=O)[O-])cc1,50

# Tested on: not listed separately
# Test: Antiproliferative activity against human chemosensitive MUTU-I cells after 24 hrs Alamar blue assay
# Type: functional, cell-based
# Details: not given
# Outline: as §2
row,SMILES,EC50 [µM]
1,O=[N+]([O-])/C(=C\c1ccc(Cl)cc1)Cc1ccc(Cl)cc1,1
2,COc1ccc(/C=C(/Cc2ccc(OC)cc2)[N+](=O)[O-])cc1,2.51
3,O=CNC(Cc1ccc2c(c1)OCO2)Cc1ccc2c(c1)OCO2,63.1
4,CSc1ccc(/C=C(/Cc2ccc(SC)cc2)[N+](=O)[O-])cc1,3.16

# Tested on: MUTU-I
# Test: Induction of apoptosis in human chemosensitive MUTU-I cells assessed as induction of PARP cleavage at 10 uM after 8 hrs
# Type: functional, cell-based
# Details: not given
# Outline: (§5)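 PARP cleavage by Western blot: 5x10^6 cells pelleted (500 ×g, 5 min), washed, and lysed in Laemmli buffer with protease inhibitors. Lysates run on 8% SDS-PAGE, transferred to PVDF, and probed with anti-PARP detecting full-length 113 kDa and cleaved 85 kDa forms. HRP secondary antibody, chemiluminescence detection.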
row,SMILES,Activity
1,O=[N+]([O-])/C(=C\c1ccc(Cl)cc1)Cc1ccc(Cl)cc1,Active
2,COc1ccc(/C=C(/Cc2ccc(OC)cc2)[N+](=O)[O-])cc1,Active
3,CSc1ccc(/C=C(/Cc2ccc(SC)cc2)[N+](=O)[O-])cc1,Active

# Tested on: MUTU-I
# Test: Induction of apoptosis in human chemosensitive MUTU-I cells assessed as accumulation at G2/M phase after 2 to 8 hrs by propidium iodide FACS analysis relative to taxol
# Type: functional, cell-based
# Details: not given
# Outline: as §4
row,SMILES,Activity
1,O=[N+]([O-])/C(=C\c1ccc(Cl)cc1)Cc1ccc(Cl)cc1,Active
2,COc1ccc(/C=C(/Cc2ccc(OC)cc2)[N+](=O)[O-])cc1,Active
3,CSc1ccc(/C=C(/Cc2ccc(SC)cc2)[N+](=O)[O-])cc1,Active

# Tested on: MUTU-I
# Test: Induction of apoptosis in human chemosensitive MUTU-I cells assessed as chromatin condensation and membrane bledding at 10 uM after 8 hrs
# Type: functional, cell-based
# Details: not given
# Outline: as §3
row,SMILES,Activity
1,O=[N+]([O-])/C(=C\c1ccc(Cl)cc1)Cc1ccc(Cl)cc1,Active
2,COc1ccc(/C=C(/Cc2ccc(OC)cc2)[N+](=O)[O-])cc1,Active
3,CSc1ccc(/C=C(/Cc2ccc(SC)cc2)[N+](=O)[O-])cc1,Active

# Biological target: T1, Sodium-dependent serotonin transporter
# Test: Inhibition of [3H]-serotonin reuptake at human SERT expressed in HEK293 cells after 15 to 20 mins by fluorescence neurotransmitter transporter assay
# Type: cell-based
# Details: not given
# Target sequence in this assay (P31645 whole entry): as the sequence (P31645 whole entry, looked up) above
row,SMILES,IC50 [µM]
1,CSc1ccc(CC(C)N)cc1 (centres undefined) [4-METHYLTHIOAMPHETAMINE],0.2

# Tested on: DG-75
# Test: Cytotoxicity against human chemoresistant DG75 cells expressing SERT assessed as decrease in cell viability 10 or 50 uM after 72 hrs Alamar blue assay
# Type: functional, cell-based
# Details: DG-75, 72 h
# Outline: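 1-5x10^4 cells/200 µl given 10 or 50 µM for 24 h (MUTU-I, MDA-MB231, PBMC) or […]. Alamar Blue at 37 °C in the dark 4-6 h, then fluorescence read with 544/590 nm. Media-only background subtracted; untreated cells set as 100% viability. Mean of six points (triplicate, two independent days). PBMCs from a healthy donor, isolated by ficoll density separation.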
row,SMILES,EC50 [µM]
1,O=CNC(Cc1ccc2c(c1)OCO2)Cc1ccc2c(c1)OCO2,15.8
2,CSc1ccc(CC(C)N)cc1 (centres undefined) [4-METHYLTHIOAMPHETAMINE],316

# Tested on: DG-75
# Test: Antiproliferative activity against human DG75 cells after 24 hrs Alamar blue assay
# Type: functional, cell-based
# Details: DG-75, 24 h
# Outline: as §2
row,SMILES,EC50 [µM]
1,O=[N+]([O-])/C(=C\c1ccc(Cl)cc1)Cc1ccc(Cl)cc1,12.6
2,COc1ccc(/C=C(/Cc2ccc(OC)cc2)[N+](=O)[O-])cc1,12.6
3,O=CNC(Cc1ccc2c(c1)OCO2)Cc1ccc2c(c1)OCO2,158
4,CSc1ccc(/C=C(/Cc2ccc(SC)cc2)[N+](=O)[O-])cc1,39.8

# Tested on: MUTU-I
# Test: Induction of apoptosis in human chemosensitive MUTU-I cells assessed as induction of PARP cleavage at 10 uM after 4 hrs
# Type: functional, cell-based
# Details: not given
# Outline: as §5
row,SMILES,Activity
1,O=[N+]([O-])/C(=C\c1ccc(Cl)cc1)Cc1ccc(Cl)cc1,Active
2,COc1ccc(/C=C(/Cc2ccc(OC)cc2)[N+](=O)[O-])cc1,Active
3,CSc1ccc(/C=C(/Cc2ccc(SC)cc2)[N+](=O)[O-])cc1,Active

# Tested on: HEK293
# Test: Cytotoxicity against human HEK293 cells assessed as decrease in cell viability after 48 hrs neutral red dye assay
# Type: functional, cell-based
# Details: HEK293, 48 h
# Outline: as §1
row,SMILES,EC50 [µM]
1,O=CNC(Cc1ccc2c(c1)OCO2)Cc1ccc2c(c1)OCO2,> 10000
2,CSc1ccc(CC(C)N)cc1 (centres undefined) [4-METHYLTHIOAMPHETAMINE],20

# Tested on: MUTU-I
# Test: Induction of apoptosis in human chemosensitive MUTU-I cells assessed as caspase 3/7 activation at 10 uM after 5 hrs
# Type: functional, cell-based
# Details: not given
# Outline: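 Caspase 3/7 activity by homogeneous fluorogenic kit: 0.5x10^5 cells exposed to compound (10 µM) for 5 h, then 100 µl Z-DEVD-R110 substrate added. After 2 h, cleaved substrate measured at 521 nm (excitation 499 nm).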
row,SMILES,Activity
1,O=[N+]([O-])/C(=C\c1ccc(Cl)cc1)Cc1ccc(Cl)cc1,Active
2,COc1ccc(/C=C(/Cc2ccc(OC)cc2)[N+](=O)[O-])cc1,Active
3,CSc1ccc(/C=C(/Cc2ccc(SC)cc2)[N+](=O)[O-])cc1,Active
